≈ marks a conversion by molar mass, not a printed value. Calls of active or inactive are those of the source. The rule behind the calls is not given here.
Tests used:
[1] = AUC (0 to infinity) in male Balb/c mouse at 30 mg/kg, po by LC-MS/MS analysis; assay type: ADME, organism-based; details: in vivo
Outline: (§1)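 Balb/c mice dosed 1 mg kg−1 intravenously or 30 mg kg−1 orally (2.5 mg kg−1 oral also given); plasma PK parameters derived.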

[2] = AUC (0 to infinity) in male Balb/c mouse at 1 mg/kg, iv by LC-MS/MS analysis; assay type: ADME, organism-based; details: in vivo; outline: as §1
[3] = system: Staphylococcus aureus; assay: Antibacterial activity against Staphylococcus aureus SA-K2191 overexpressing MsrA by Alamar blue staining based analysis; assay type: functional
[4] = Terminal half life in male Balb/c mouse at 1 mg/kg, iv by LC-MS/MS analysis; assay type: ADME, organism-based; details: in vivo, read-out: beta t1/2 (converted)
Outline: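 Balb/c mice dosed intravenously at 1 mg kg−1; plasma pharmacokinetic profile analysed for half-life, C0, AUC0−t and clearance.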

[5] = system: Staphylococcus aureus; assay: Antibacterial activity against methicillin-resistant Staphylococcus aureus ATCC 15187 incubated for 24 hrs by Alamar blue staining based microdilution method; assay type: functional
[6] = Protein binding in plasma (unknown origin); assay type: ADME, cell-free
[7] = Solubility of compound in water; assay type: physicochemical
[8] = Tmax in male Balb/c mouse at 30 mg/kg, po by LC-MS/MS analysis; assay type: ADME, organism-based; details: in vivo; outline: as §1
[9] = system: J774.A1; assay: Cytotoxicity against mouse J774.A1 cells up to 200 ug/ml incubated for 24 hrs by absorbance based assay
[10] = system: Staphylococcus aureus; assay: Bacteriostatic activity against Staphylococcus aureus ATCC 29213 assessed as reduction in bacterial count incubated for 2 to 24 hrs by time-kill assay; assay type: functional, organism-based; details: time 2-24 hrs
[11] = system: Staphylococcus aureus; assay: Synergistic bactericidal activity against Staphylococcus aureus ATCC 29213 assessed as reduction in bacterial count at 0.02 ug/ml measured after 24 hrs in presence of vancomycin by time-kill assay; assay type: functional, organism-based; details: dose 0.02 µg/ml
Outline: (§2)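 Time-kill with compound combined with vancomycin at synergistic concentrations (from checkerboard FIC) against S. aureus; CFU followed up to 8 h and at 24 h.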

[12] = system: Staphylococcus aureus; assay: Bactericidal activity against methicillin-resistant Staphylococcus aureus ATCC 15187 assessed as reduction in bacterial count at 2 times MIC measured after 8 to 10 hrs by time-kill assay; assay type: functional, organism-based; details: time 8-10 hrs
[13] = system: Staphylococcus aureus; assay: Additive antibacterial activity against Staphylococcus aureus ATCC 29213 assessed as fractional inhibitory concentration index at 0.02 ug/ml incubated up to 24 hrs in presence of rifampicin by checkerboard analysis; assay type: functional; details: dose 0.02 µg/ml
Outline: (§3)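 Checkerboard microdilution in cation-adjusted MHB, done per CLSI. The compound and partner antibiotic were dissolved in DMSO. The antibiotic was serially diluted across the plate and the compound was twofold serially diluted into the wells to make the combinations. Each well received 0.1 ml of inoculum, a 0.5 McFarland suspension (1.5 × 10^8 CFU ml−1) diluted 1:100 in MHB. Plates were incubated 24 h at 37 °C, then read with Alamar blue (0.04%). FIC index was calculated.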

[14] = system: Staphylococcus aureus; assay: Disruption of cell membrane integrity in methicillin-resistant Staphylococcus aureus ATCC 15187 assessed as red fluorescence at 1 to 2 times MIC incubated for 2.5 hrs by DAPI/PI staining based fluorescence microscopy; assay type: functional, organism-based
Outline: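 Bacteria treated at 1× and 2× MIC, with vancomycin 2× MIC as control and an untreated blank; stained with DAPI (all cells) and propidium iodide (membrane-damaged cells); imaged by fluorescence microscopy, red PI signal taken as membrane damage.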

[15] = system: Staphylococcus aureus; assay: Additive antibacterial activity against methicillin-resistant Staphylococcus aureus ATCC 15187 assessed as fractional inhibitory concentration index at 0.075 ug/ml incubated up to 24 hrs in presence of vancomycin by checkerboard analysis; assay type: functional; details: dose 0.075 µg/ml; outline: as §3
[16] = system: Staphylococcus aureus; assay: Synergistic antibacterial activity against methicillin-resistant Staphylococcus aureus ATCC 15187 assessed as fractional inhibitory concentration index at 0.075 ug/ml incubated up to 24 hrs in presence of rifampicin by checkerboard analysis; assay type: functional; details: dose 0.075 µg/ml; outline: as §3
[17] = system: Staphylococcus aureus; assay: Bactericidal activity against Staphylococcus aureus ATCC 29213 assessed as reduction in bacterial count at 2 to 4 times MIC incubated for 2 to 24 hrs by time-kill assay relative to control; assay type: functional; design: scale not given: the % may be the effect or the level left; details: time 2-24 hrs
[18] = Drug metabolism in mouse liver microsomes; assay type: ADME, Microsome; details: read-out: Drug metabolism
[19] = system: Staphylococcus aureus; assay: Antibacterial activity against Staphylococcus aureus SA-K2192 overexpressing TetK by Alamar blue staining based analysis; assay type: functional
[20] = system: Staphylococcus aureus; assay: Bactericidal activity against Staphylococcus aureus ATCC 29213 assessed as reduction in bacterial count at 2 to 4 times MIC incubated for 2 hrs by time-kill assay
[21] = system: Staphylococcus aureus; assay: Antibacterial activity against methicillin-resistant Staphylococcus aureus ATCC 15187 infected in mouse RAW264.7 cells assessed as bacterial eradication by colony counting method based microdilution method; assay type: functional, organism-based
Outline: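 RAW 264.7 macrophages infected with MRSA, then treated at multiples of MIC non-toxic to the cells, with vancomycin control; intracellular bacterial load counted as CFU ml−1; compared with infection control by one-way ANOVA.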

[22] = Volume of distribution in male Balb/c mouse at 30 mg/kg, po by LC-MS/MS analysis; assay type: ADME, organism-based; details: in vivo; outline: as §1
[23] = system: Staphylococcus aureus; assay: Disruption of pre-formed biofilms of Staphylococcus aureus ATCC 29213 at 4 to 6 times MIC incubated for 24 hrs by absorbance based method relative to control; assay type: functional
[24] = system: Staphylococcus aureus; assay: Antibacterial activity against Staphylococcus aureus ATCC 29213 incubated for 24 hrs by Alamar blue staining based microdilution method; assay type: functional
[25] = system: Escherichia coli; assay: Antibacterial activity against Escherichia coli ATCC 25922 incubated for 24 hrs by Alamar blue staining based microdilution method; assay type: functional
[26] = system: Staphylococcus aureus; assay: Inhibition of biofilm formation of Staphylococcus aureus ATCC 29213 incubated for 27 hrs by absorbance based method; assay type: functional, organism-based
[27] = system: RAW264.7; assay: Cytotoxicity against mouse RAW264.7 cells up to 200 ug/ml incubated for 48 to 72 hrs by absorbance based assay; assay type: toxicity, cell-based; details: time 48-72 hrs, dose < 200 µg/ml
Outline: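 MTT read-out: macrophage cells plated at 1 × 10^4 cells per well in DMEM with 10% FBS, 37 °C, 5% CO2; treatment 48 h and 72 h; 2.5 mg ml−1 MTT 3 h, formazan dissolved in DMSO, OD 570 nm; doxorubicin 10 μM control.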

[28] = Clearance in male Balb/c mouse at 30 mg/kg, po by LC-MS/MS analysis; assay type: ADME, organism-based; details: in vivo; outline: as §1
[29] = system: Staphylococcus aureus; assay: Synergistic bactericidal activity against Staphylococcus aureus ATCC 29213 assessed as reduction in bacterial count at 0.02 ug/ml incubated up to 8 hrs in presence of vancomycin by time-kill assay; assay type: functional; details: dose 0.02 µg/ml; outline: as §2
[30] = system: Staphylococcus aureus; assay: Induction of resistance development in methicillin-resistant Staphylococcus aureus ATCC 15187 assessed as fold increase in MIC at 0.5 MIC measured after 20 passages relative to control; assay type: functional
Outline: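 Bacteria were serially passaged for 20 days after exposure to a sublethal drug concentration. MIC was determined at each passage. Vancomycin and norfloxacin were run as control agents.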

[31] = AUC (0 to t) in male Balb/c mouse at 30 mg/kg, po by LC-MS/MS analysis; assay type: ADME, organism-based; details: in vivo; outline: as §1

SMILES: CCCc1nn(C)c2c(Nc3ccc(O)cc3)nc(-c3ccc([N+](=O)[O-])o3)nc12
- AUC(0-inf) [1]: 3150 ng·h/mL
- AUC(0-inf) [2]: 94.8 ng·h/mL
- MIC [3]: 0.15 µg/mL (≈ 0.38 µM)
- half-life [4]: 30 min
- MIC [5]: 0.15 µg/mL (≈ 0.38 µM)
- PPB [6]: 99.1%
- solubility [7]: 1 µg/mL (≈ 2.54 µM)
- Tmax [8]: 30 min
- Activity [9]: Non-toxic
- Activity [10]: Dose-dependent-effect
- Activity [11]: inactive
- Activity [12]: Not active; Initial Killing Was Observed, But Exhibited Some Re-Growth After 8 To 10 Hrs
- fractional inhibitory concentration index (FICI) [13]: 0.7
- Activity [14]: Active
- fractional inhibitory concentration index (FICI) [15]: 1
- fractional inhibitory concentration index (FICI) [16]: 0.5
- Activity [17]: 99.9%
- metabolised [18]: 71%
- MIC [19]: 0.3 µg/mL (≈ 0.761 µM)
- Activity [20]: Active
- Activity [21]: Dose-dependent-effect
- Vd [22]: 4.75 L/kg
- Activity [23]: 30%
- MIC [24]: 0.64 µg/mL (≈ 1.62 µM)
- MIC [25]: inactive
- inhibition [26]: Dose-dependent-effect
- Activity [27]: Non-toxic
- CL/F [28]: 159 mL/min/kg
- Activity [29]: >10 log10CFU
- fold change (FC) [30]: 3200
- AUC(0-t) [31]: 3150 ng·h/mL
